Test results as given in ChEMBL document CHEMBL1143161, “Non-charged thiamine analogs as inhibitors of enzyme transketolase” (Bioorg Med Chem Lett, 2008).

Experiments:
Transketolase [1] = biological target: T1, Transketolase (Homo sapiens, UniProt P29401); experiment: Inhibition of apo-transketolase
T1 sequence (P29401 whole entry): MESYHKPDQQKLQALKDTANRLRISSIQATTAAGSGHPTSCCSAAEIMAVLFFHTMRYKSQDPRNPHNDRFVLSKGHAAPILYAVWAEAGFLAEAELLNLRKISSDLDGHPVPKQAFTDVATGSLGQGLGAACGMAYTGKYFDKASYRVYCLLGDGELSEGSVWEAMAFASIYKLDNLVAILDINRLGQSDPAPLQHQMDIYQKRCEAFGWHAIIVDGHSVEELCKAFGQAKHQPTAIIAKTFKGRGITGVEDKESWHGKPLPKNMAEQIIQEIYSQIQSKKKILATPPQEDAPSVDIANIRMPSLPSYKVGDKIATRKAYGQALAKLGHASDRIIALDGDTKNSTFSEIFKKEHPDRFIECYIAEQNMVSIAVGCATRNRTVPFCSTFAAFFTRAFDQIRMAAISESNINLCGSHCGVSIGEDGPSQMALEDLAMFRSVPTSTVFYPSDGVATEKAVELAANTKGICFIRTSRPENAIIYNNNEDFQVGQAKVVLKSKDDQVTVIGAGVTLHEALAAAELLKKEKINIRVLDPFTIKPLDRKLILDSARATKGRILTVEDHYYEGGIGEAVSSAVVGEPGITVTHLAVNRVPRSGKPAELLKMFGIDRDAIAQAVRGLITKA

Transketolase [2] = biological target: T1, Transketolase; experiment: Inhibition of apo-transketolase by coupled TPPK/Apo-TK enzymatic assay
Summary of the method: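 Each compound was first checked for pyrophosphorylation by TPPK, with thiamine as the control substrate; pyrophosphorylation was scored relative to thiamine. Compounds were then tested for competition with TPP in inhibiting TK activity. Kd is the average of at least three experiments, with data within 2-fold of the mean.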

Transketolase [3] = biological target: T1, Transketolase; experiment: Inhibition of transketolase in human HCT116 cells; assay type: cell-based, HCT-116
Summary of the method: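 Cellular TK assay in human colon cancer HCT-116 cells, run in triplicate. EC50 reported as the average, with data within 4-fold of the mean.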

CC(=O)Nc1ncc(Cc2csc(CCO)c2C)c(N)n1
Kd (Transketolase [1]): 1.1 µM | Kd (Transketolase [2]): 0.003 µM | EC50 (Transketolase [3]): 6.3 µM

Cc1c(Cc2cnc(N)nc2N)csc1CCO
Kd (Transketolase [1]): 2.2 µM | EC50 (Transketolase [3]): 8.5 µM

Cc1c(Cc2cnc(-c3ccccc3)nc2N)csc1CCO
Kd (Transketolase [1]): > 500 µM | Kd (Transketolase [2]): 0.23 µM | EC50 (Transketolase [3]): > 10 µM

Cc1c(Cc2cnc(C(C)C)nc2N)csc1CCO
Kd (Transketolase [1]): > 500 µM | Kd (Transketolase [2]): 0.064 µM | EC50 (Transketolase [3]): 2.6 µM

Cc1c(Cc2cnc(C3CC3)nc2N)csc1CCO
Kd (Transketolase [1]): > 500 µM | Kd (Transketolase [2]): 0.06 µM | EC50 (Transketolase [3]): 0.66 µM

Cc1ncc(Cc2[nH]nc(CCO)c2C)c(N)n1
EC50 (Transketolase [3]): 17 µM

Cc1ncc(Cc2nn(C)c(CCO)c2C)c(N)n1
EC50 (Transketolase [3]): 4.7 µM

Cc1ncc(Cc2c(C)c(CCO)nn2C)c(N)n1
EC50 (Transketolase [3]): 1.1 µM

Cc1c(Cc2cncnc2N)csc1CCO
Kd (Transketolase [1]): > 100 µM | EC50 (Transketolase [3]): 52 µM

Cc1c(Cc2cnc(C(F)(F)F)nc2N)csc1CCO
Kd (Transketolase [2]): 0.063 µM | EC50 (Transketolase [3]): 25 µM

Cc1ccc(Cn2c(C)c(CCO)sc2=O)c(N)n1
Kd (Transketolase [1]): > 500 µM | EC50 (Transketolase [3]): 3.24 µM

Cc1ncc(Cn2c(C)c(CCO[P@@](=O)(O)OP(=O)(O)O)sc2=O)c(N)n1
Kd (Transketolase [1]): 0.016 µM

Cc1ncc(Cc2csc(CCO)c2C)c(N)n1 [3-DEAZATHIAMINE]
Kd (Transketolase [1]): 18 µM | Kd (Transketolase [2]): 0.012 µM | EC50 (Transketolase [3]): 1.2 µM

Cc1ncc(C[n+]2csc(CCO)c2C)c(N)n1 [THIAMINE ION]
Kd (Transketolase [1]): 6800 µM

Cc1ncc(Cn2c(C)c(CCO)sc2=O)c(N)n1 [THIAMINE THIAZOLONE]
Kd (Transketolase [1]): 34 µM | EC50 (Transketolase [3]): 2.71 µM
